Assay results from ChEMBL document CHEMBL4152188, “Design, synthesis and biological evaluation of C(4) substituted monobactams as antibacterial agents against multidrug-resistant Gram-negative bacteria” (Eur J Med Chem, 2018).
≈ marks a conversion by molar mass, not a printed value.

What was measured:
Format in all cases: functional
Escherichia coli [1] = experiment: Selectivity index, ratio of MIC for against Escherichia coli isolate 210737 to MIC for Escherichia coli isolate 210737 in presence of BPL
Escherichia coli [2] = experiment: Antibacterial activity against extended-spectrum beta-lactamase producing Escherichia coli isolate 212648 after 18 hrs in presence of BPL by CLSI broth microdilution method; conditions: isolate 212648, 18 h
Outline: (§1)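 CLSI broth microdilution against clinical isolates (ESBL E. coli, KPC-2 MDR K. pneumoniae, IMP-4 MDR P. aeruginosa; five per species). Iron limitation: Mueller-Hinton broth supplemented with 16 mg/liter 2,2'-bipyridyl to complex iron and induce iron uptake systems. Read-out: MIC.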

Escherichia coli [3] = experiment: Antibacterial activity against extended-spectrum beta-lactamase producing Escherichia coli isolate 106342 after 18 hrs in presence of BPL by CLSI broth microdilution method; conditions: isolate 106342, 18 h; outline: as §1
Klebsiella pneumoniae [4] = experiment: Antibacterial activity against KPC-2 producing Klebsiella pneumoniae isolate 212232 after 18 hrs in presence of BPL by CLSI broth microdilution method; conditions: isolate 212232, 18 h; outline: as §1
Pseudomonas aeruginosa [5] = experiment: Antibacterial activity against IMP-4 producing Pseudomonas aeruginosa isolate 209321 after 18 hrs in presence of BPL by CLSI broth microdilution method; conditions: isolate 209321, 18 h; outline: as §1
Klebsiella pneumoniae [6] = experiment: Antibacterial activity against KPC-2 producing Klebsiella pneumoniae isolate 212423 after 18 hrs by CLSI broth microdilution method; conditions: isolate 212423, 18 h
Klebsiella pneumoniae [7] = experiment: Selectivity index, ratio of MIC for against KPC-2 producing Klebsiella pneumoniae isolate 209632 to MIC for against KPC-2 producing Klebsiella pneumoniae isolate 209632 in presence of BPL
Pseudomonas aeruginosa [8] = experiment: Selectivity index, ratio of MIC for against IMP-4 producing Pseudomonas aeruginosa isolate 207272 to MIC for against IMP-4 producing Pseudomonas aeruginosa isolate 207272 in presence of BPL
Klebsiella pneumoniae [9] = experiment: Antibacterial activity against KPC-2 producing Klebsiella pneumoniae isolate 212229 after 18 hrs by CLSI broth microdilution method; conditions: isolate 212229, 18 h
Escherichia coli [10] = experiment: Selectivity index, ratio of MIC for against extended-spectrum beta-lactamase producing Escherichia coli isolate 208687 to MIC for extended-spectrum beta-lactamase producing Escherichia coli isolate 208687 in presence of BPL
Escherichia coli [11] = experiment: Selectivity index, ratio of MIC for against extended-spectrum beta-lactamase producing Escherichia coli isolate 106342 to MIC for extended-spectrum beta-lactamase producing Escherichia coli isolate 106342 in presence of BPL
Pseudomonas aeruginosa [12] = experiment: Antibacterial activity against IMP-4 producing Pseudomonas aeruginosa isolate 209321 after 18 hrs by CLSI broth microdilution method; conditions: isolate 209321, 18 h
Escherichia coli [13] = experiment: Antibacterial activity against extended-spectrum beta-lactamase producing Escherichia coli isolate 209285 after 18 hrs in presence of BPL by CLSI broth microdilution method; conditions: isolate 209285, 18 h; outline: as §1
Klebsiella pneumoniae [14] = experiment: Antibacterial activity against KPC-2 producing Klebsiella pneumoniae isolate 209632 after 18 hrs by CLSI broth microdilution method; conditions: isolate 209632, 18 h
Escherichia coli [15] = experiment: Antibacterial activity against extended-spectrum beta-lactamase producing Escherichia coli isolate 212648 after 18 hrs by CLSI broth microdilution method; conditions: isolate 212648, 18 h
Pseudomonas aeruginosa [16] = experiment: Antibacterial activity against IMP-4 producing Pseudomonas aeruginosa isolate 207272 after 18 hrs by CLSI broth microdilution method; conditions: isolate 207272, 18 h
Klebsiella pneumoniae [17] = experiment: Antibacterial activity against KPC-2 producing Klebsiella pneumoniae isolate 209735 after 18 hrs in presence of BPL by CLSI broth microdilution method; conditions: isolate 209735, 18 h; outline: as §1
Klebsiella pneumoniae [18] = experiment: Selectivity index, ratio of MIC for against KPC-2 producing Klebsiella pneumoniae isolate 212232 to MIC for against KPC-2 producing Klebsiella pneumoniae isolate 212232 in presence of BPL
Escherichia coli [19] = experiment: Antibacterial activity against extended-spectrum beta-lactamase producing Escherichia coli isolate 208687 after 18 hrs by CLSI broth microdilution method; conditions: isolate 208687, 18 h
Escherichia coli [20] = experiment: Antibacterial activity against Escherichia coli isolate 210737 after 18 hrs by CLSI broth microdilution method; conditions: isolate 210737, 18 h
Klebsiella pneumoniae [21] = experiment: Antibacterial activity against KPC-2 producing Klebsiella pneumoniae isolate 212232 after 18 hrs by CLSI broth microdilution method; conditions: isolate 212232, 18 h
Pseudomonas aeruginosa [22] = experiment: Antibacterial activity against IMP-4 producing Pseudomonas aeruginosa isolate 212886 after 18 hrs in presence of BPL by CLSI broth microdilution method; conditions: isolate 212886, 18 h; outline: as §1
Pseudomonas aeruginosa [23] = experiment: Antibacterial activity against IMP-4 producing Pseudomonas aeruginosa isolate 212886 after 18 hrs by CLSI broth microdilution method; conditions: isolate 212886, 18 h
Escherichia coli [24] = experiment: Antibacterial activity against extended-spectrum beta-lactamase producing Escherichia coli isolate 209285 after 18 hrs by CLSI broth microdilution method; conditions: isolate 209285, 18 h
Pseudomonas aeruginosa [25] = experiment: Antibacterial activity against IMP-4 producing Pseudomonas aeruginosa isolate 209471 after 18 hrs in presence of BPL by CLSI broth microdilution method; conditions: isolate 209471, 18 h; outline: as §1
Pseudomonas aeruginosa [26] = experiment: Selectivity index, ratio of MIC for against IMP-4 producing Pseudomonas aeruginosa isolate 209471 to MIC for against IMP-4 producing Pseudomonas aeruginosa isolate 209471 in presence of BPL
Escherichia coli [27] = experiment: Antibacterial activity against extended-spectrum beta-lactamase producing Escherichia coli isolate 106342 after 18 hrs by CLSI broth microdilution method; conditions: isolate 106342, 18 h
Pseudomonas aeruginosa [28] = experiment: Antibacterial activity against IMP-4 producing Pseudomonas aeruginosa isolate 209471 after 18 hrs by CLSI broth microdilution method; conditions: isolate 209471, 18 h
Pseudomonas aeruginosa [29] = experiment: Antibacterial activity against IMP-4 producing Pseudomonas aeruginosa isolate 207272 after 18 hrs in presence of BPL by CLSI broth microdilution method; conditions: isolate 207272, 18 h; outline: as §1
Escherichia coli [30] = experiment: Selectivity index, ratio of MIC for against extended-spectrum beta-lactamase producing Escherichia coli isolate 212648 to MIC for extended-spectrum beta-lactamase producing Escherichia coli isolate 212648 in presence of BPL
Escherichia coli [31] = experiment: Antibacterial activity against extended-spectrum beta-lactamase producing Escherichia coli isolate 208687 after 18 hrs in presence of BPL by CLSI broth microdilution method; conditions: isolate 208687, 18 h; outline: as §1
Escherichia coli [32] = experiment: Selectivity index, ratio of MIC for against extended-spectrum beta-lactamase producing Escherichia coli isolate 209285 to MIC for extended-spectrum beta-lactamase producing Escherichia coli isolate 209285 in presence of BPL
Pseudomonas aeruginosa [33] = experiment: Antibacterial activity against IMP-4 producing Pseudomonas aeruginosa isolate 208247 after 18 hrs by CLSI broth microdilution method; conditions: isolate 208247, 18 h
Klebsiella pneumoniae [34] = experiment: Antibacterial activity against KPC-2 producing Klebsiella pneumoniae isolate 212423 after 18 hrs in presence of BPL by CLSI broth microdilution method; conditions: isolate 212423, 18 h; outline: as §1
Pseudomonas aeruginosa [35] = experiment: Selectivity index, ratio of MIC for against IMP-4 producing Pseudomonas aeruginosa isolate 208247 to MIC for against IMP-4 producing Pseudomonas aeruginosa isolate 208247 in presence of BPL
Klebsiella pneumoniae [36] = experiment: Selectivity index, ratio of MIC for against KPC-2 producing Klebsiella pneumoniae isolate 212229 to MIC for against KPC-2 producing Klebsiella pneumoniae isolate 212229 in presence of BPL
Pseudomonas aeruginosa [37] = experiment: Antibacterial activity against IMP-4 producing Pseudomonas aeruginosa isolate 208247 after 18 hrs in presence of BPL by CLSI broth microdilution method; conditions: isolate 208247, 18 h; outline: as §1
Klebsiella pneumoniae [38] = experiment: Antibacterial activity against KPC-2 producing Klebsiella pneumoniae isolate 209735 after 18 hrs by CLSI broth microdilution method; conditions: isolate 209735, 18 h
Klebsiella pneumoniae [39] = experiment: Selectivity index, ratio of MIC for against KPC-2 producing Klebsiella pneumoniae isolate 212423 to MIC for against KPC-2 producing Klebsiella pneumoniae isolate 212423 in presence of BPL
Escherichia coli [40] = experiment: Antibacterial activity against Escherichia coli isolate 210737 after 18 hrs in presence of BPL by CLSI broth microdilution method; conditions: isolate 210737, 18 h; outline: as §1
Klebsiella pneumoniae [41] = experiment: Selectivity index, ratio of MIC for against KPC-2 producing Klebsiella pneumoniae isolate 209735 to MIC for against KPC-2 producing Klebsiella pneumoniae isolate 209735 in presence of BPL
Pseudomonas aeruginosa [42] = experiment: Selectivity index, ratio of MIC for against IMP-4 producing Pseudomonas aeruginosa isolate 212886 to MIC for against IMP-4 producing Pseudomonas aeruginosa isolate 212886 in presence of BPL
Klebsiella pneumoniae [43] = experiment: Antibacterial activity against KPC-2 producing Klebsiella pneumoniae isolate 209632 after 18 hrs in presence of BPL by CLSI broth microdilution method; conditions: isolate 209632, 18 h; outline: as §1
Klebsiella pneumoniae [44] = experiment: Antibacterial activity against KPC-2 producing Klebsiella pneumoniae isolate 212229 after 18 hrs in presence of BPL by CLSI broth microdilution method; conditions: isolate 212229, 18 h; outline: as §1

With CC(C)C(O/N=C(\C(=O)N[C@@H]1C(=O)N(S(=O)(=O)O)[C@@H]1CSc1nc(=O)c(O)nn1C)c1csc(N)n1)c1cc(=O)c(O)cn1O (some centres undefined) the “Selectivity Index” value (Escherichia coli [1]) was 2, the MIC (Escherichia coli [2]) was 1 µg/mL and the MIC (Escherichia coli [3]) was 2 µg/mL. It also gave an MIC (Klebsiella pneumoniae [4]) of 0.25 µg/mL, an MIC (Pseudomonas aeruginosa [5]) of over 64 µg/mL and an MIC (Klebsiella pneumoniae [6]) of 4 µg/mL (≈ 5.82 µM). The “Selectivity Index” value (Klebsiella pneumoniae [7]) was 2, the “Selectivity Index” value (Pseudomonas aeruginosa [8]) was 1 and the MIC (Klebsiella pneumoniae [9]) was 4 µg/mL (≈ 5.82 µM). The “Selectivity Index” value (Escherichia coli [10]) was 4, the “Selectivity Index” value (Escherichia coli [11]) was 2 and the MIC (Pseudomonas aeruginosa [12]) was over 64 µg/mL. It also gave an MIC (Escherichia coli [13]) of 4 µg/mL, an MIC (Klebsiella pneumoniae [14]) of 2 µg/mL (≈ 2.91 µM) and an MIC (Escherichia coli [15]) of 4 µg/mL (≈ 5.82 µM). The MIC (Pseudomonas aeruginosa [16]) was 64 µg/mL (≈ 93.1 µM), the MIC (Klebsiella pneumoniae [17]) was 2 µg/mL and the “Selectivity Index” value (Klebsiella pneumoniae [18]) was 8. It also gave an MIC (Escherichia coli [19]) of 4 µg/mL (≈ 5.82 µM), an MIC (Escherichia coli [20]) of 2 µg/mL (≈ 2.91 µM) and an MIC (Klebsiella pneumoniae [21]) of 2 µg/mL (≈ 2.91 µM). The MIC (Pseudomonas aeruginosa [22]) was 32 µg/mL, the MIC (Pseudomonas aeruginosa [23]) was over 64 µg/mL and the MIC (Escherichia coli [24]) was 4 µg/mL (≈ 5.82 µM). The MIC (Pseudomonas aeruginosa [25]) was 64 µg/mL, the “Selectivity Index” value (Pseudomonas aeruginosa [26]) was 1 and the MIC (Escherichia coli [27]) was 4 µg/mL (≈ 5.82 µM). The MIC (Pseudomonas aeruginosa [28]) was 64 µg/mL (≈ 93.1 µM), the MIC (Pseudomonas aeruginosa [29]) was 64 µg/mL and the “Selectivity Index” value (Escherichia coli [30]) was 4. The MIC (Escherichia coli [31]) was 1 µg/mL, the “Selectivity Index” value (Escherichia coli [32]) was 1 and the MIC (Pseudomonas aeruginosa [33]) was 64 µg/mL (≈ 93.1 µM). The MIC (Klebsiella pneumoniae [34]) was 2 µg/mL, the “Selectivity Index” value (Pseudomonas aeruginosa [35]) was 1 and the “Selectivity Index” value (Klebsiella pneumoniae [36]) was 4. For the same compound, the MIC (Pseudomonas aeruginosa [37]) was 64 µg/mL, the MIC (Klebsiella pneumoniae [38]) was 4 µg/mL (≈ 5.82 µM) and the “Selectivity Index” value (Klebsiella pneumoniae [39]) was 2. For the same compound, the MIC (Escherichia coli [40]) was 1 µg/mL, the “Selectivity Index” value (Klebsiella pneumoniae [41]) was 2 and the “Selectivity Index” value (Pseudomonas aeruginosa [42]) was over 2. The MIC (Klebsiella pneumoniae [43]) was 1 µg/mL and the MIC (Klebsiella pneumoniae [44]) was 1 µg/mL.
